In ChEMBL document CHEMBL3808334, “Synthesis and in vitro evaluation of novel triazine analogues as anticancer agents and their interaction studies with bovine serum albumin” (Eur J Med Chem, 2016):

Experiments:
Format in all cases: functional
[1] = Growth inhibition of human OVCAR3 cells assessed as cell growth at 10^-4 M incubated for 48 hrs by sulforhodamine B assay; settings: OVCAR-3, 48 h, read-out: Activity
[2] = tested on: SK-MEL-2; test: Growth inhibition of human SK-MEL-2 cells assessed as cell growth at 10^-5 M incubated for 48 hrs by sulforhodamine B assay; settings: SK-MEL-2, 48 h, read-out: Activity
[3] = Growth inhibition of human UO31 cells assessed as cell growth at 10^-5 M incubated for 48 hrs by sulforhodamine B assay; settings: UO-31, 48 h, read-out: Activity
[4] = Growth inhibition of human OVCAR5 cells assessed as cell growth at 10^-6 M incubated for 48 hrs by sulforhodamine B assay; settings: OVCAR-5, 48 h, read-out: Activity
[5] = Growth inhibition of human Caki1 cells incubated for 48 hrs by sulforhodamine B assay; settings: CAKI-1, 48 h
How it was run: (§1)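 Cells seeded at 5,000–40,000/well according to doubling time and preincubated 24 h at 37 °C, 5% CO2. Time-zero plates were TCA-fixed. DMSO concentrate was diluted in medium with 50 µg/ml gentamicin to give five concentrations (10-fold or ½ log steps), then exposed 48 h. Cells were TCA-fixed, stained with 0.4% SRB and read at 515 nm. Percent growth was taken against time-zero and control; GI50, TGI and LC50 derived.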

[6] = tested on: EKVX; test: Growth inhibition of human EKVX cells assessed as cell growth at 10^-4 M incubated for 48 hrs by sulforhodamine B assay; settings: read-out: Activity; how it was run: as §1
[7] = tested on: NCI-H322M; test: Growth inhibition of human NCI-H322M cells assessed as cell growth at 10^-8 M incubated for 48 hrs by sulforhodamine B assay; settings: read-out: Activity
[8] = Growth inhibition of human OVCAR5 cells assessed as cell growth at 10^-7 M incubated for 48 hrs by sulforhodamine B assay; settings: OVCAR-5, 48 h, read-out: Activity
[9] = Growth inhibition of human UACC62 cells assessed as cell growth at 10^-7 M incubated for 48 hrs by sulforhodamine B assay; settings: UACC-62, 48 h, read-out: Activity
[10] = tested on: Malme-3M; test: Growth inhibition of human MALME-3M cells incubated for 48 hrs by sulforhodamine B assay
How it was run: (§2)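 Cells were plated at 5,000–40,000 per well according to doubling time and preincubated 24 h at 37 °C in 5% CO2; time-zero plates were then TCA-fixed. Five concentrations (10-fold or ½-log dilutions, DMSO stock) were incubated 48 h. Cells were TCA-fixed, stained with 0.4% SRB and read at 515 nm. GI50 was taken where [(Ti−Tz)/(C−Tz)]×100 = 50.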

[11] = Growth inhibition of human UACC62 cells incubated for 48 hrs by sulforhodamine B assay; settings: UACC-62, 48 h; how it was run: as §2
[12] = tested on: NCI-H322M; test: Growth inhibition of human NCI-H322M cells assessed as cell growth at 10^-5 M incubated for 48 hrs by sulforhodamine B assay; settings: read-out: Activity
[13] = Growth inhibition of human BT549 cells assessed as cell growth at 10^-4 M incubated for 48 hrs by sulforhodamine B assay; settings: BT-549, 48 h, read-out: Activity
How it was run: (§3)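 Five-dose assay: five concentrations from 10-fold or ½-log serial dilutions. Cells are plated at 5,000–40,000 per well according to doubling time, grown 24 h, then exposed 48 h at 37 °C, 5% CO₂. Fixed with cold 50% TCA (final addition) for 60 min at 4 °C and stained with 0.4% SRB in 1% acetic acid. Bound dye is solubilized in 10 mM Tris base and read at 515 nm. GI₅₀ is where [(Ti−Tz)/(C−Tz)]×100 = 50, with a time-zero plate as Tz.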

[14] = Growth inhibition of human RXF393 cells assessed as cell growth at 10^-7 M incubated for 48 hrs by sulforhodamine B assay; settings: RXF 393, 48 h, read-out: Activity
[15] = Growth inhibition of human SF295 cells assessed as cell growth at 10 uM incubated for 48 hrs by sulforhodamine B assay; settings: SF-295, 48 h, read-out: Activity
[16] = Growth inhibition of human Hs 578T cells assessed as cell growth at 10^-4 M incubated for 48 hrs by sulforhodamine B assay; settings: read-out: Activity
[17] = Growth inhibition of human SF539 cells assessed as cell growth at 10^-4 M incubated for 48 hrs by sulforhodamine B assay; settings: SF-539, 48 h, read-out: Activity
[18] = Growth inhibition of human OVCAR3 cells assessed as cell growth at 10^-7 M incubated for 48 hrs by sulforhodamine B assay; settings: OVCAR-3, 48 h, read-out: Activity
[19] = Growth inhibition of human UACC62 cells assessed as cell growth at 10^-4 M incubated for 48 hrs by sulforhodamine B assay; settings: UACC-62, 48 h, read-out: Activity
[20] = tested on: A498; test: Growth inhibition of human A498 cells assessed as cell growth at 10^-7 M incubated for 48 hrs by sulforhodamine B assay; settings: A498, 48 h, read-out: Activity; how it was run: as §3
[21] = Growth inhibition of human SF268 cells incubated for 48 hrs by sulforhodamine B assay; settings: SF-268, 48 h; how it was run: as §2
[22] = tested on: KM12; test: Growth inhibition of human KM12 cells assessed as cell growth at 10^-6 M incubated for 48 hrs by sulforhodamine B assay; settings: KM12, 48 h, read-out: Activity
[23] = Growth inhibition of human UO31 cells assessed as cell growth at 10^-8 M incubated for 48 hrs by sulforhodamine B assay; settings: UO-31, 48 h, read-out: Activity
[24] = Growth inhibition of human DU145 cells assessed as cell growth at 10^-6 M incubated for 48 hrs by sulforhodamine B assay; settings: DU-145, 48 h, read-out: Activity; how it was run: as §1
[25] = Growth inhibition of human HL-60(TB) cells assessed as cell growth at 10 uM incubated for 48 hrs by sulforhodamine B assay; settings: HL-60, 48 h, read-out: Activity
[26] = tested on: MDA-MB-231; test: Growth inhibition of human MDA-MB-231 cells assessed as cell growth at 10^-6 M incubated for 48 hrs by sulforhodamine B assay; settings: MDA-MB-231, 48 h, read-out: Activity
[27] = tested on: A498; test: Growth inhibition of human A498 cells assessed as cell growth at 10^-4 M incubated for 48 hrs by sulforhodamine B assay; settings: A498, 48 h, read-out: Activity; how it was run: as §3
[28] = tested on: M14; test: Growth inhibition of human M14 cells assessed as cell growth at 10^-6 M incubated for 48 hrs by sulforhodamine B assay; settings: M14, 48 h, read-out: Activity
[29] = read-out: pLC50 (the source's name) (converted)
[30] = read-out: LC50 (the source's name)

SMILES: Fc1ccc(-c2nc(Nc3ccc(-c4nc5ccccc5[nH]4)cc3)nc(N3CCOCC3)n2)cc1
- growth at 100 µM [1]: -45%
- growth at 10 µM [2]: -35%
- growth at 10 µM [3]: -30%
- growth at 1 µM [4]: 92%
- LC50 [5]: > 100 µM
- GI50 ([5]; read-out: GI50): 1.98 µM
- TGI ([5]; read-out: TGI): 5.02 µM
- GI50 ([5]; read-out: pGI50 (converted)): 2 µM
- CC50 [5, 29]: > 100 µM
- TGI ([5]; read-out: pTGI (converted)): 5.01 µM
- growth at 100 µM [6]: 3%
- growth at 0.01 µM [7]: 101%
- growth at 0.1 µM [8]: 83%
- growth at 0.1 µM [9]: 91%
- GI50 ([10]; read-out: GI50): 2.05 µM
- CC50 [10, 30]: 7.63 µM
- TGI ([10]; read-out: TGI): 3.95 µM
- GI50 ([10]; read-out: pGI50 (converted)): 2.04 µM
- CC50 [10, 29]: 7.59 µM
- TGI ([10]; read-out: pTGI (converted)): 3.98 µM
- GI50 ([11]; read-out: GI50): 1.7 µM
- TGI ([11]; read-out: TGI): 3.56 µM
- GI50 ([11]; read-out: pGI50 (converted)): 1.7 µM
- TGI ([11]; read-out: pTGI (converted)): 3.55 µM
- growth at 10 µM [12]: 16%
- growth at 100 µM [13]: -28%
- growth at 0.1 µM [14]: 100%
- growth at 10 µM [15]: -63.5%
- growth at 100 µM [16]: -3%
- growth at 100 µM [17]: -84%
- growth at 0.1 µM [18]: 100%
- growth at 100 µM [19]: -45%
- growth at 0.1 µM [20]: 83%
- GI50 ([21]; read-out: GI50): 2.82 µM
- CC50 [21, 30]: > 100 µM
- TGI ([21]; read-out: TGI): 26.5 µM
- GI50 ([21]; read-out: pGI50 (converted)): 2.82 µM
- CC50 [21, 29]: > 100 µM
- TGI ([21]; read-out: pTGI (converted)): 26.3 µM
- growth at 1 µM [22]: 86%
- growth at 0.01 µM [23]: 88%
- growth at 1 µM [24]: 98%
- growth at 10 µM [25]: -46%
- growth at 1 µM [26]: 73%
- growth at 100 µM [27]: -96%
- growth at 1 µM [28]: 95%

SMILES: c1ccc2[nH]c(-c3ccc(Nc4nc(N5CCCCC5)nc(N5CCOCC5)n4)cc3)nc2c1
- growth at 100 µM [1]: -49%
- growth at 10 µM [2]: -38%
- growth at 10 µM [3]: -35%
- growth at 1 µM [4]: 103%
- GI50 ([5]; read-out: GI50): 1.81 µM
- TGI ([5]; read-out: TGI): 4.08 µM
- GI50 ([5]; read-out: pGI50 (converted)): 1.82 µM
- TGI ([5]; read-out: pTGI (converted)): 4.07 µM
- growth at 100 µM [6]: 1%
- growth at 0.01 µM [7]: 90%
- growth at 0.1 µM [8]: 100%
- growth at 0.1 µM [9]: 96%
- GI50 ([10]; read-out: GI50): 1.87 µM
- CC50 [10, 30]: 6.81 µM
- TGI ([10]; read-out: TGI): 3.57 µM
- GI50 ([10]; read-out: pGI50 (converted)): 1.86 µM
- CC50 [10, 29]: 6.76 µM
- TGI ([10]; read-out: pTGI (converted)): 3.55 µM
- GI50 ([11]; read-out: GI50): 1.96 µM
- TGI ([11]; read-out: TGI): 4.32 µM
- GI50 ([11]; read-out: pGI50 (converted)): 1.95 µM
- TGI ([11]; read-out: pTGI (converted)): 4.37 µM
- growth at 10 µM [12]: 29%
- growth at 100 µM [13]: -50%
- growth at 0.1 µM [14]: 91%
- growth at 10 µM [15]: -51.4%
- growth at 100 µM [16]: -12%
- growth at 100 µM [17]: -76%
- growth at 0.1 µM [18]: 104%
- growth at 100 µM [19]: -38%
- growth at 0.1 µM [20]: 81%
- GI50 ([21]; read-out: GI50): 3.21 µM
- CC50 [21, 30]: > 100 µM
- TGI ([21]; read-out: TGI): 20.1 µM
- GI50 ([21]; read-out: pGI50 (converted)): 3.24 µM
- CC50 [21, 29]: > 100 µM
- TGI ([21]; read-out: pTGI (converted)): 20 µM
- growth at 1 µM [22]: 93%
- growth at 0.01 µM [23]: 85%
- growth at 1 µM [24]: 96%
- growth at 10 µM [25]: -22.7%
- growth at 1 µM [26]: 92%
- growth at 100 µM [27]: -90%
- growth at 1 µM [28]: 93%
